In series [1] the test system is newly diagnosed GB. The settings on record: radiation and carmustine with or without CQ; cited from earlier work.
For series [2], the system named is patients with newly diagnosed glioblastoma. The series can be described thus: Phase II adverse events related to study drug. In kind it is in vivo, human.
The subject of series [3] is autophagic vacuoles in peripheral blood mononuclear cells. The experiment in a line: PK-PD analysis. The series is classed as in vivo, human. The settings on record: at 9 wk.
Series [4] has the same test system. The experiment in a line: Electron microscopy scoring of autophagic vacuoles in PBMC. The series is classed as in vivo, human. The method, boiled down: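 PBMC were fixed in 2% glutaraldehyde and held at 4 °C. Micrographs at 10,000–12,000× covered 20–25 mononuclear cells per sample, from multiple fields. Two blinded scorers counted AV by morphological criteria, excluding mitochondria-like structures, and their counts were averaged. A mixed-effects model used time (baseline, week 3, week 9) and a random subject effect.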

A short description of series [5]: Population pharmacokinetics of HCQ in whole blood. In kind it is in vivo, human.
The subject of series [6] is patients with newly diagnosed glioblastoma. In kind it is in vivo, human.
The subject of series [7] is newly diagnosed glioblastoma. The settings on record: phase III trial, RT plus concomitant and adjuvant TMZ; cited from earlier work.
The mark [8] stands for this setting: phase II, n = 76, HCQ + RT + TMZ.
The mark [9] stands for this setting: HCQ 800 mg/d with RT + TMZ, during chemoradiation.

The text below walks through data of publication PMC4203513 (Autophagy, 2014).

Molecules are shown by their SMILES. Entries after “also recorded” stand apart in the source; their conditions may differ. Where two headings read alike, the source gives them in different places.

In the case of `CCN(CC)CCCC(C)Nc1ccnc2cc(Cl)ccc12` (stereo not shown) [CQ, Chloroquine], the median overall survival result in series [1] is “trend toward increased median overall survival”.
For the compound `CCN(CCO)CCCC(C)Nc1ccnc2cc(Cl)ccc12` (stereo not shown) [HCQ, hydroxychloroquine], the “patients off treatment due to toxicity” value in series [2] (phase I and II patients, RT + TMZ + HCQ) was determined as 3%. In series [2] (setting [8]), the “Abdominal pain, Grade 3” value is given as 1 (1) number of patients (%); the “Abdominal pain, Total (grade 3 and 4)” value is reported as 1 (1) number of patients (%); the “Alanine aminotransferase increased, Grade 3” value is listed as 2 (3) number of patients (%); the “Alanine aminotransferase increased, Total (grade 3 and 4)” value is given as 2 (3) number of patients (%). Also, in series [2] (setting [8]), the “Blood bilirubin increased, Total (grade 3 and 4)” value is on record as 1 (1) number of patients (%); the “Constipation, Grade 4” value is listed as 1 (1) number of patients (%); the “Constipation, Total (grade 3 and 4)” value is given as 1 (1) number of patients (%); the “Eye disorders, Grade 3” value is recorded as 1 (1) number of patients (%). Further, in series [2] (setting [8]), the “Eye disorders, Total (grade 3 and 4)” value is recorded as 1 (1) number of patients (%); the “Fatigue, Grade 3” value is 1 (1) number of patients (%); the “Fatigue, Total (grade 3 and 4)” value was 1 (1) number of patients (%); the “Neutrophil count decreased, Grade 3” value is 3 (4) number of patients (%). Besides, in series [3], the “PK-PD correlation in PBMC” value is given as “not significant”. In addition, the “increase in mean autophagic vacuole count (mixed-effects model)” value in series [4] (all patients (n = 40), P = 0.041) worked out at 0.075 per wk. Further, in series [4] (one patient, 800 mg HCQ cohort), the “treatment-associated increase in AV diameter” value stood at 2.5 fold, the “treatment-associated increase in AV perimeter” value is 10 fold and the “treatment-associated increase in percent of cytoplasm involved by AV” value stood at 9 fold. Further, in series [5] (HCQ 200 to 800 mg/d), the “relationship of HCQ exposure / whole blood concentration to dose” value is “dose-proportional relationship; also recorded: dose-proportional and sustained exposure”. For the same compound, the “time-dependent trend of HCQ concentrations in whole blood” value in series [5] (groups of patients receiving the same dose) was “did not show a significant time-dependent trend”. In addition, the “mean tlag (individual estimates)” value in series [5] (individual PK parameter estimates derived from the population model, range 0.97 to 1.25) is reported as 1.06 h. Moreover, in series [5] (individual PK parameter estimates derived from the population model, range 26 to 5483), the “mean V/F (individual estimates)” value is reported as 483.96 L. In addition, the “V2/F (individual estimates)” value in series [5] (individual PK parameter estimates derived from the population model, range 558 to 2208) is given as 963 L. For the same compound, the “dose-limiting toxicities (DLTs)” value in series [6] (HCQ 200 mg/d with RT + TMZ) was “no dose-limiting toxicities”. Further, the “dose-limiting toxicities (DLTs)” value in series [6] (HCQ 400 mg/d with RT + TMZ) is on record as “no dose-limiting toxicities; also recorded: no further DLTs were observed”. Moreover, the “dose-limiting toxicities (DLTs)” value in series [6] (HCQ 600 mg/d with RT + TMZ, 3 patients) was “no DLTs”. Besides, in series [6] (HCQ 800 mg/d with RT + TMZ), the dose-limiting toxicity entry was “early and severe myelosuppression; also recorded: dose-limiting myelosuppression”; the “subjects with Grade 3 and 4 neutropenia and thrombocytopenia” value is on record as 3/3. Moreover, in series [6] (setting [9]), the “patients with grade 4 neutropenia” value is 2/3 and the “patients with grade 4 thrombocytopenia” value was 3/3. In addition, in series [6] (HCQ 200 to 800 mg/d with RT + TMZ), the “other grade 2 toxicities common to all dose levels” value was “nausea, fatigue, constipation, and diarrhea”. In addition, in series [6] (oral daily, in combination with RT and concurrent and adjuvant TMZ), the “maximum tolerated dose (MTD) of HCQ” value was 600 mg/day.
As to `Cn1nnc2c(C(N)=O)ncn2c1=O` [TMZ, temozolomide], in series [7], the “failure rate (death)” value was 0.6 per person-year of follow-up.
